Results published in ChEMBL document CHEMBL2346540 (J Med Chem, 2013).
pIC50, pKd: −log10 of the molar value.

Legend:
Assay type in all cases: ADME; call rule not given here
Cytochrome P450 3A4 [1] = biological target: T1, Cytochrome P450 3A4 (Homo sapiens, UniProt P08684, S119A); experiment: Binding affinity to CYP3A4 (3-22)-deleted S119A mutant (unknown origin) expressed in Escherichia coli assessed as increase in melting temperature by spectrophotometric analysis (reference value: 53.5 +/- 0.1 degC)
T1 sequence (P08684 2-503 S119A limits assumed): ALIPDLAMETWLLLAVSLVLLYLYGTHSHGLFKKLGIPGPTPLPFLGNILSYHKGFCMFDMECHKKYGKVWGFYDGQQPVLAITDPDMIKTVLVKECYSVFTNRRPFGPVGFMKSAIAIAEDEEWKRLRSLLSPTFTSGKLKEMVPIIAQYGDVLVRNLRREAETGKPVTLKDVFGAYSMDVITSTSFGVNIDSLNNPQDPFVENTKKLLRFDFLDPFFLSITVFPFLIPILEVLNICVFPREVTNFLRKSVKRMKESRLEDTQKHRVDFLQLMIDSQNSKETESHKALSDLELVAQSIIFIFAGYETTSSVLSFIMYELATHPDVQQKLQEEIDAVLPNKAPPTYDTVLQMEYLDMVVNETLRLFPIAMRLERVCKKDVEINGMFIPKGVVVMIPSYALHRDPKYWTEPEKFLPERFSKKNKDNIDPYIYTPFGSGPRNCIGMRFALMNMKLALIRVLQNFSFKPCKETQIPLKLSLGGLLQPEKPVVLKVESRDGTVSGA

Cytochrome P450 3A4 [2] = biological target: T2, Cytochrome P450 3A4 (Homo sapiens, UniProt P08684); experiment: Inhibition of C-terminal His-tagged wild type CYP3A4 (unknown origin)-mediated hydroxylation of 7-benzyloxy-4-trifluoromethylcoumarin expressed in Escherichia coli after 5 mins by fluorimetric analysis
T2 sequence (P08684 whole entry): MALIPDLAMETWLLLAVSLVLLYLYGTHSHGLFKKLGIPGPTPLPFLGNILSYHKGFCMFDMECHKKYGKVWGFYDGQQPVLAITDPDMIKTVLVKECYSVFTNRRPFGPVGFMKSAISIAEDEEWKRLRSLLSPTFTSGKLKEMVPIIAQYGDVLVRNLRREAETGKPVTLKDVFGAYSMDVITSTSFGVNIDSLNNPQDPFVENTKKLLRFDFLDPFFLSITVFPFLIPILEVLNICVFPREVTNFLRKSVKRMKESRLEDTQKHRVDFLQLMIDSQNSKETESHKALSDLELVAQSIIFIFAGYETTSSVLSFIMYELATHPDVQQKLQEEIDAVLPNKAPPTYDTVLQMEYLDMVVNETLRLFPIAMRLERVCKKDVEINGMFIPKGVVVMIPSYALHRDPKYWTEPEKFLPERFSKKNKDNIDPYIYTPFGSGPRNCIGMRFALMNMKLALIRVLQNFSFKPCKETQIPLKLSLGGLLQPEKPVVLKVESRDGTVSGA
Summary of the method: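 Reconstituted system at room temperature: CYP3A4 (0.3 μM) with rat CPR (0.6 μM) in 25 mM phosphate, pH 7.4, 3 mM MgCl2, preincubated 5 min with inhibitor with or without 100 μM NADPH, then 50 μM BFC added.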

Cytochrome P450 3A4 [3] = biological target: T2, Cytochrome P450 3A4; experiment: Binding affinity to C-terminal His-tagged wild type CYP3A4 (unknown origin) expressed in Escherichia coli assessed as rate constant of fast phase of reaction by stopped flow assay
Cytochrome P450 3A4 [4] = biological target: T1, Cytochrome P450 3A4; experiment: Binding affinity to CYP3A4 (3-22)-deleted S119A mutant (unknown origin) expressed in Escherichia coli by stopped flow assay
Cytochrome P450 3A4 [5] = biological target: T2, Cytochrome P450 3A4; experiment: Binding affinity to C-terminal His-tagged wild type CYP3A4 (unknown origin) expressed in Escherichia coli assessed as increase in melting temperature by spectrophotometric analysis (reference value: 52.1 +/- 0.1 degC)
Cytochrome P450 3A4 [6] = biological target: T2, Cytochrome P450 3A4; experiment: Binding affinity to C-terminal His-tagged wild type CYP3A4 (unknown origin) expressed in Escherichia coli assessed as spectral changes by spectrophotometric analysis relative to control
Summary of the method: (§1)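 Spectrophotometric titration of purified enzyme with small aliquots of ligand in DMSO (final solvent ≤2%) in 50 mM phosphate, pH 7.4, 20% glycerol, 1 mM dithiothreitol; spectra recorded at room temperature and spectral dissociation constant Ks derived from absorbance change vs ligand concentration.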

Cytochrome P450 3A4 [7] = biological target: T1, Cytochrome P450 3A4; experiment: Binding affinity to CYP3A4 (3-22)-deleted S119A mutant (unknown origin) expressed in Escherichia coli by spectrophotometric analysis; details: read-out: Ks; summary of the method: as §1
Cytochrome P450 3A4 [8] = biological target: T2, Cytochrome P450 3A4; experiment: Ratio of ritonavir Ks to compound Ks for C-terminal His-tagged wild type CYP3A4 (unknown origin)
Cytochrome P450 3A4 [9] = biological target: T2, Cytochrome P450 3A4; experiment: Ratio of compound binding constant to ritonavir binding constant for C-terminal His-tagged wild type CYP3A4 (unknown origin)
Cytochrome P450 3A4 [10] = biological target: T2, Cytochrome P450 3A4; experiment: Binding affinity to C-terminal His-tagged wild type CYP3A4 (unknown origin) expressed in Escherichia coli by spectrophotometric analysis; details: read-out: Ks; summary of the method: as §1
Cytochrome P450 3A4 [11] = biological target: T2, Cytochrome P450 3A4; experiment: Binding affinity to C-terminal His-tagged wild type CYP3A4 (unknown origin)-bromoergocryptine complex expressed in Escherichia coli by spectrophotometric analysis; details: read-out: Ks
CYP3A4 = CYP3A4 (Homo sapiens, UniProt P08684); experiment: Ratio of ritonavir IC50 to compound IC50 for C-terminal His-tagged wild type CYP3A4 (unknown origin); details: read-out: Ratio IC50
Chain of CYP3A4 (P08684 whole entry): as above

| Tm (Cytochrome P450 3A4 [1]) [°C] | pIC50 (Cytochrome P450 3A4 [2]) | K (Cytochrome P450 3A4 [3]) [s⁻¹] | K (Cytochrome P450 3A4 [4]) [s⁻¹] | Tm (Cytochrome P450 3A4 [5]) [°C] | Activity (Cytochrome P450 3A4 [6]) | pKd (Cytochrome P450 3A4 [7]) | Ratio (Cytochrome P450 3A4 [8]) | Ratio (Cytochrome P450 3A4 [9]) | pKd (Cytochrome P450 3A4 [10]) | pKd (Cytochrome P450 3A4 [11]) | Compound | selectivity ratio (CYP3A4) |
| --- | --- | --- | --- | --- | --- | --- | --- | --- | --- | --- | --- | --- |
| 55.6 | 6.89 | 7 | 0.32 | 57.2 | Active | 7.19 | 2 | 5 | 7.60 | 8.30 | CC(C)c1nc(CN(C)C(=O)N[C@H](C(=O)N[C@H](CC[C@H](Cc2ccccc2)NC(=O)OCc2cccnc2)Cc2ccccc2)C(C)C)cs1 | – |
| 53.2 | 5.47 | 2.2 | 0.2 | 54.8 | 60% | 6.01 | – | – | 6.24 | – | CC(C)c1nc(CN(C)C(=O)N[C@H](C(=O)N[C@H](CC[C@H](Cc2ccccc2)NC(=O)OCc2cnco2)Cc2ccccc2)C(C)C)cs1 | – |
| 55.5 | 6.55 | 1.9 | 0.17 | 56.5 | Not Active | 7.17 | 2 | – | 7.66 | – | CC(C)c1nc(CN(C)C(=O)N[C@H](C(=O)N[C@H](CC[C@H](Cc2ccccc2)NC(=O)OCc2cnc[nH]2)Cc2ccccc2)C(C)C)cs1 | 2 |
